The source of these data is ChEMBL document CHEMBL4325870, “Synthesis and biological evaluation of 3-aryl-quinolin derivatives as anti-breast cancer agents targeting ERα and VEGFR-2” (Eur J Med Chem, 2019).

For data set [1], the system named is Ishikawa. The data set can be described thus: Antiproliferative activity against human Ishikawa cells after 48 hrs by MTT assay. It counts as functional. In a few lines:
(§1)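 Cells kept in RPMI1640 with 10% FBS and penicillin/streptomycin at 37 °C, 5% CO2. Seeded at 1 x 10^5/mL, grown 24 h, then exposed to compound-containing medium for 48 h; controls received 1% DMSO medium. MTT (5 mg/mL) added for 4 h in the dark, formazan dissolved in DMSO, absorbance read. Value is concentration giving 50% growth inhibition.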
Background: Tetrazolium assays rely on reduction of a dye to a coloured formazan, in cell work by metabolically active cells.

Data set [2] has as its system MCF7. Nature of the data set: Antiproliferative activity against human MCF7 cells after 48 hrs by MTT assay. The following applies: MCF7, 48 h. It counts as functional, cell-based. An outline of the steps:
as §1

Data set [3] relates to Ishikawa. The data set can be described thus: Stimulation of cell proliferation in human Ishikawa cells at 1 to 10 uM after 48 hrs by MTT assay. It counts as ADME, cell-based. In a few lines: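 Ishikawa endometrial cells in RPMI1640 with 10% FBS, seeded at 1 x 10^5/mL, exposed 48 h to compound at 1 μM or 10 μM, then read by MTT assay (5 mg/mL MTT, 4 h, dark, DMSO solubilisation, absorbance).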

Data set [4] has as its target Vascular endothelial growth factor receptor 2 (Homo sapiens, UniProt P35968).
A further data set deals with HUVEC. The data set can be described thus: Antiproliferative activity against HUVEC after 48 hrs by MTT assay. To be noted: Homo sapiens. It counts as functional, cell-based. In a few lines:
as §1

Data set [5] concerns MCF7. Nature of the data set: Cell cycle arrest in human MCF7 cells assessed as accumulation at S phase at 1.25 uM after 24 hrs by propidium iodide staining based flow cytometry (reference value: 18.93%). It counts as functional. An outline of the steps: (§2)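 MCF-7 cells exposed to 1.25 μM compound or DMSO vehicle for 12 h and 24 h. Cells washed in ice-cold PBS, pelleted, fixed in ice-cold 70% ethanol, RNase-treated (0.1 mg/mL), stained with propidium iodide, and analysed by flow cytometry for G1, S and G2 phase distribution.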
For orientation: In flow cytometry, cells or beads pass a laser one at a time.

In data set [6] the test system is MCF7. The data set can be described thus: Cell cycle arrest in human MCF7 cells assessed as accumulation at S phase at 1.25 uM after 12 hrs by propidium iodide staining based flow cytometry (reference value: 18.93%). It counts as functional. In a few lines:
as §2

The subject of data set [7] is MCF7. The data set can be described thus: Cell cycle arrest in human MCF7 cells assessed as accumulation at G1 phase at 1.25 uM after 24 hrs by propidium iodide staining based flow cytometry (reference value: 46.25%). It counts as functional. An outline of the steps:
as §2

For data set [8], the system named is MCF7. Nature of the data set: Cell cycle arrest in human MCF7 cells assessed as accumulation at G2 phase at 1.25 uM after 24 hrs by propidium iodide staining based flow cytometry (reference value: 31.48%). It counts as functional. An outline of the steps: as §2
A further data set deals with T1, Estrogen receptor (Homo sapiens, UniProt P03372).
T1 sequence (P03372 whole entry): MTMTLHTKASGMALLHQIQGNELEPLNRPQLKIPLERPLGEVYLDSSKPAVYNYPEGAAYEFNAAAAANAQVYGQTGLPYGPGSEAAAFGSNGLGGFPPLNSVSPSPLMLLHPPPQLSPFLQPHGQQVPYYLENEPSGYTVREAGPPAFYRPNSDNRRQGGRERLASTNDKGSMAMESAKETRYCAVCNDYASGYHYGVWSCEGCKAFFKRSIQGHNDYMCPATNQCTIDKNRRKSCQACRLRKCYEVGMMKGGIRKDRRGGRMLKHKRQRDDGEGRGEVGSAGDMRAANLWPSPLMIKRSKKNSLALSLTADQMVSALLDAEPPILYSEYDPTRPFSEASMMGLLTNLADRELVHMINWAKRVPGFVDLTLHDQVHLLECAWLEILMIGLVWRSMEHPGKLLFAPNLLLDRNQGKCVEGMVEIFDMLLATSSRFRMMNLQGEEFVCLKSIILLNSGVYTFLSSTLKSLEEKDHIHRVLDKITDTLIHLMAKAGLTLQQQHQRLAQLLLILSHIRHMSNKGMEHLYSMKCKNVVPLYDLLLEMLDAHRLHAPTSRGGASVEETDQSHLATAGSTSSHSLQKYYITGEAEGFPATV
The data set can be described thus: Displacement of fluorescent estrogen ligand from recombinant human full length untagged ERalpha expressed in Spodoptera frugiperda insect cells measured after 2 hrs by fluorescence polarization assay. (In general: In fluorescence polarisation assays a small probe gives low polarisation when free and higher when bound to something large.)

Data set [9] concerns MCF7. Nature of the data set: Effect on progesterone receptor mRNA expression in non-stimulated human MCF7 cells at 1 uM by SYBR green dye based RT-PCR analysis. It counts as ADME, cell-based. The following applies: mcf7, 1 µM. In a few lines: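 Real-time PCR on MCF-7 cells given compound at 1 μM alone, without estradiol. Amplification: 95 °C 2 min, then 40 cycles of 95 °C 10 s, 60 °C 30 s, 95 °C 10 s. PgR mRNA normalised to GAPDH by the ΔΔCT method; mean ± SD, n=3.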

The subject of data set [10] is MCF7. The data set can be described thus: Cell cycle arrest in human MCF7 cells assessed as accumulation at G1 phase at 1.25 uM after 12 hrs by propidium iodide staining based flow cytometry (reference value: 46.25%). It counts as functional. In a few lines: as §2
The subject of data set [11] is MCF7. Nature of the data set: Cell cycle arrest in human MCF7 cells assessed as accumulation at G2 phase at 1.25 uM after 12 hrs by propidium iodide staining based flow cytometry (reference value: 31.48%). It counts as functional. In a few lines: as §2
Data set [12] relates to MCF7. The data set can be described thus: Antimigratory activity in human MCF7 cells assessed as inhibition of wound healing at 1.25 uM after 8 to 48 hrs by phase contrast microscopic analysis. It counts as functional, cell-based. In a few lines: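 Wound-healing assay: MCF-7 monolayers grown to full confluence in 24-well plates, scratched with a tip, washed twice with PBS, then given serum-free 1640 medium with or without compound at 1.25 μM. Wound closure photographed by phase-contrast microscopy (100×) at 8, 16, 24/48 h; migration rate quantified from images.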

Activity calls are given as the source filed them. No cut-off for these calls is given here.

Vascular endothelial growth factor receptor 2, sequence (P35968 whole entry): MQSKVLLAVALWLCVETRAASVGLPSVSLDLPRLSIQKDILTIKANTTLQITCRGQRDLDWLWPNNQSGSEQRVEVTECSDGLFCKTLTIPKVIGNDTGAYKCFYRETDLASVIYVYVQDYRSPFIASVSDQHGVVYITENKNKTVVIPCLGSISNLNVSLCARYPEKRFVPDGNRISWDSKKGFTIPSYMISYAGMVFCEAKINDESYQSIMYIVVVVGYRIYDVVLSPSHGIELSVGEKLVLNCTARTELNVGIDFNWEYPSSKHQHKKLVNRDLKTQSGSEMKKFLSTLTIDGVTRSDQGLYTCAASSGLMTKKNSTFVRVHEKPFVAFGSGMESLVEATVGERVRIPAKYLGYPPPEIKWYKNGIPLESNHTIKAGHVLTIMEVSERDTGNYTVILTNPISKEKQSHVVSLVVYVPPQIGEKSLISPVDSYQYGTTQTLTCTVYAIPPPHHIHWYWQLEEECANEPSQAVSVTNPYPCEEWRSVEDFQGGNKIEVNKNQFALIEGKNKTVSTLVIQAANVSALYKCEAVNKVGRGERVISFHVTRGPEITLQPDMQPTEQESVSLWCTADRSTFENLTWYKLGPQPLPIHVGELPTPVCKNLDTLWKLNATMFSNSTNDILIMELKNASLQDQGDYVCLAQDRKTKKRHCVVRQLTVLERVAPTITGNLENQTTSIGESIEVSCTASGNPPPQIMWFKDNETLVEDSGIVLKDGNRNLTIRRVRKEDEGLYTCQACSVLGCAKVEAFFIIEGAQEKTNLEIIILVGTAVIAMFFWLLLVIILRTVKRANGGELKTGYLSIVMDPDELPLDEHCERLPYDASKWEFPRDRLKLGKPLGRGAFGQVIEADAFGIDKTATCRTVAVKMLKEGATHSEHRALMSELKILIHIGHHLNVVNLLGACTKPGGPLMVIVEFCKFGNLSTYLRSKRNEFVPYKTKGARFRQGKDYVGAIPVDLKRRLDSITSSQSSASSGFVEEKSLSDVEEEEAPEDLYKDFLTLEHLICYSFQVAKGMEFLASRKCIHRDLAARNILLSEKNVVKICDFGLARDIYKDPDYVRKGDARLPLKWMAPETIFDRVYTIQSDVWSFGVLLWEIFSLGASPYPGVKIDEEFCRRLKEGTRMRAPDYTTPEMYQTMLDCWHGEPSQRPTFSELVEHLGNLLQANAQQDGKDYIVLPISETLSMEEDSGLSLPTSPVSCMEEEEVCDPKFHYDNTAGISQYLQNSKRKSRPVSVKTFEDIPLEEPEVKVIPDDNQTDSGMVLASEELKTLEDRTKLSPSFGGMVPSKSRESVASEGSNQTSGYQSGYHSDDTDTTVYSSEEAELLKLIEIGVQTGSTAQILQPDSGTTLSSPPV

One may read the IC50 as the concentration needed to halve the response being measured. As to `O=C(c1ccc(OCCN2CCCCC2)cc1)c1c(-c2ccc(O)cc2)sc2cc(O)ccc12` [RALOXIFENE], the Activity was more than 50 µM with Ishikawa [1] and “Toxic” with Ishikawa [3]. Besides, the IC50 in the data set with MCF7 [2] came out at 12.5 µM.

The compound `COc1ccc(-c2cc3cc(OC)ccc3nc2Nc2ccc(NC(=O)CN(C)C)cc2)cc1` gave an Activity in the data set on Ishikawa [1] of more than 50 µM. Besides, the IC50 in the data set on MCF7 [2] turned out to be 39.5 µM; in data set [4] it was 109 nM; in the data set with HUVEC it was 22.2 µM.

Compound `COc1ccc(-c2cc3ccc(OC)cc3nc2Nc2ccc(NC(=O)CN3CCCCC3)cc2)cc1` registered an Activity in the data set on Ishikawa [1] of more than 50 µM. The results for the IC50 (in the data set with MCF7 [2]; in [4]; with HUVEC) were 47.9 µM, 79 nM and 23.5 µM, respectively.

On to `COc1ccc(-c2cc3cc(OC)ccc3nc2Nc2ccc(NC(=O)CN3CCN(C)CC3)cc2)cc1`, for which the Activity is 22.39% in the data set with MCF7 [5]; 18.78% in the data set on MCF7 [6]; 54.63% with MCF7 [7]; 1.8 µM with Ishikawa [1]; 20.43% in the data set on MCF7 [8]; “Non-Toxic” in the data set on MCF7 [9]. In addition, the Activity result is on record as “Non-Toxic” with Ishikawa [3], 51.18% in the data set on MCF7 [10] and 28.82% in the data set with MCF7 [11]. The IC50 in the data set with MCF7 [2] is 1.8 µM; in data set [4], 86 nM; with HUVEC, 7.4 µM; at Estrogen receptor, 1780 nM.

As to `COc1ccc(-c2cc3ccc(OC)cc3nc2Nc2ccc(NC(=O)CN3CCOCC3)cc2)cc1`, in the data set with Ishikawa [1], the Activity was more than 50 µM. The IC50 in the data set with MCF7 [2] is more than 50 µM; in data set [4] it was 110 nM; in the data set on HUVEC, 9.1 µM.

`COc1ccc(-c2cc3ccc(OC)cc3nc2Nc2ccc(NC(=O)CN3CCCC3)cc2)cc1` registered an Activity in the data set with Ishikawa [1] of 8.2 µM. Moreover, the figures for the IC50 (with MCF7 [2]; in data set [4]; in the data set on HUVEC) were 6.6 µM, 125 nM and 8.6 µM, respectively.

Take `COc1ccc(-c2cc3cc(OC)ccc3nc2Nc2ccc(NC(=O)CN3CCCC3)cc2)cc1`: the Activity in the data set with Ishikawa [1] came to 10.3 µM. Besides, the IC50 was found to be 7.29 µM in the data set on MCF7 [2], 131 nM in data set [4] and 13.1 µM in the data set on HUVEC.

`COc1ccc(-c2cc3ccc(OC)cc3nc2Nc2ccc(NC(=O)CN(C)C)cc2)cc1` registered an Activity with Ishikawa [1] of 8.4 µM. Moreover, the IC50 came to 9.6 µM with MCF7 [2], 114 nM in data set [4] and 9.2 µM with HUVEC.

Compound `CCN(CC)CC(=O)Nc1ccc(Nc2nc3cc(OC)ccc3cc2-c2ccc(OC)cc2)cc1` gave an Activity in the data set with Ishikawa [1] of 21.4 µM. The IC50 with MCF7 [2] was 17.3 µM; in data set [4] it was 101 nM; with HUVEC it was 14 µM.

In the case of `CCN(CC)CC(=O)Nc1ccc(Nc2nc3ccc(OC)cc3cc2-c2ccc(OC)cc2)cc1`, the Activity in the data set on Ishikawa [1] was more than 50 µM. The IC50 in the data set with MCF7 [2] was more than 50 µM; in data set [4], 81 nM; in the data set with HUVEC, 45.6 µM.

In the case of `CCN(CC)CCNC(=O)c1c(C)[nH]c(/C=C2\C(=O)Nc3ccc(F)cc32)c1C` [SUNITINIB], the inhibition result with MCF7 [12] was “Active”. In the data set on Ishikawa [1], this compound displayed an Activity of 14.3 µM. Moreover, half-maximal inhibition in the data set on HUVEC (IC50) was put at 3.2 µM.

As to `COc1ccc(-c2cc3ccc(OC)cc3nc2Nc2ccc(NC(=O)CN3CCN(C)CC3)cc2)cc1`, the Activity in the data set on Ishikawa [1] was 3.8 µM; in the data set on Ishikawa [3], “Non-Toxic”. Moreover, the IC50 with MCF7 [2] was 2.8 µM; in [4], 104 nM; in the data set with HUVEC, 7.4 µM; on Estrogen receptor, 2330 nM.

Turning to `COc1ccc(-c2cc3cc(OC)ccc3nc2Nc2ccc(NC(=O)CN3CCCCC3)cc2)cc1`, the Activity in the data set with Ishikawa [1] is more than 50 µM. For the same compound, the IC50 with MCF7 [2] is more than 50 µM; in data set [4] it was 80 nM; with HUVEC, more than 50 µM.

The compound `COc1ccc(-c2cc3cc(OC)ccc3nc2Nc2ccc(NC(=O)CN3CCOCC3)cc2)cc1` gave an Activity in the data set on Ishikawa [1] of more than 50 µM. Also, the IC50 in the data set with MCF7 [2] is more than 50 µM; in data set [4] it was 117 nM; in the data set on HUVEC it was more than 50 µM.

In the case of `CC/C(=C(\c1ccccc1)c1ccc(OCCN(C)C)cc1)c1ccccc1` [TAMOXIFEN], the Activity is more than 50 µM with Ishikawa [1], “Non-Toxic” with MCF7 [9] and “Toxic” in the data set with Ishikawa [3]. In addition, the half-inhibitory concentration (IC50) with MCF7 [2] was determined as 16.7 µM.
